# Assay outcomes: PubChem, several laboratories
# Sampled rows, rich in hits. Any-hit rate of the full collection: about 1.6%.
# GSTO1 inh = counter-screen for RBBP9 inhibitors: inhibitors of human GSTO1. AID 1974. inhibition, % at 5.96 µM. recombinant GSTO1, activity-based probe fluorescence polarization. 300,000 tested, 1.1% active. P78417;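 active = inhibition above the campaign mean inhibition plus 3 SD, cut at about 35% in these data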;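 also: 0% = GSTO1-1 with DMSO and 100% = wells lacking GSTO1-1 enzyme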
# Apaf-1 inh = blocks human Apaf-1 apoptosome activity | O14727 | reconstituted apoptosome caspase-3 activity, DEVD-Rh110 fluorescence | inhibition, % at 20 µM | 330,000 tested, 0.71% active | AID 489030; active = inhibition of at least 40% at 20 µM;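 also: plate controls were DMSO wells for no effect and DEVD-CHO caspase inhibitor wells for full effect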
#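 Medium: Hepes buffer, pH 7.5 / System: biochemical Apaf-1 apoptosome reconstitution / Measured by: Rh110 fluorescence, excitation 480 nm, emission 540 nm / Times: compound with Apaf-1, dATP, procaspase-3 30 min, then 50 min reaction, room temperature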
# PAD4 inh = inhibitors of human PAD4; Q9UM07; recombinant PAD4, RCA probe fluorescence polarization; inhibition, % at 6.36 µM; 330,000 tested, 0.41% active; AID 485272;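 active = percent inhibition above a cutoff equal to the mean of all tested compounds plus 3 SD, cut at about 15% in these data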;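 also: 0% = PAD4 with RCA probe and DMSO and 100% = probe without PAD4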
# TDP2 absorb = blocks human TDP2 phosphodiesterase activity; O95551; recombinant TDP2, T5PNP hydrolysis, p-nitrophenol absorbance 415 nm; inhibition, % at 12.8 µM; 370,000 tested, 0.34% active; AID 720702;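 active = inhibition above the mean of all tested compounds plus 3 SD, set per campaign, cut at about 25% in these data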;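 also: 0% = DMSO with enzyme and 100% = buffer with substrate but no TDP2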
# Target sequence (O95551 whole entry, looked up): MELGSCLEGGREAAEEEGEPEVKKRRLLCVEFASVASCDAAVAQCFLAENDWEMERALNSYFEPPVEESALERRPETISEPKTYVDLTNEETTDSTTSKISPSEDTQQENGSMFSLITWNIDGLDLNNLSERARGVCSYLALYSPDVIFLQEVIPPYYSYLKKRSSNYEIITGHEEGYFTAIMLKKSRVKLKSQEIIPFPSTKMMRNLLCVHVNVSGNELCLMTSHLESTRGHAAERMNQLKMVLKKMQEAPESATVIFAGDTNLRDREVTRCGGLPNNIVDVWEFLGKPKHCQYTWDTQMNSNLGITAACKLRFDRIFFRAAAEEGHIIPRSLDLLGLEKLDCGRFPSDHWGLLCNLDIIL
#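 System – recombinant human TDP2 · Amount – 120 nM TDP2 per well · Buffer or medium – Mg2+-containing Tris-HCl buffer, pH 7.5 · Reagent – T5PNP substrate, 5 mM · Dosing – 12.8 µM single point, 1% DMSO · Incubation – 2 h at 37 °C · Measured by – epi absorbance · Read-out basis – percent inhibition · Benchmarks – high control without enzyme, low control DMSO plus TDP2 · Repeats – singlicate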
# GASC-1 inh = inhibitors of human GASC-1 (JMJD2C) demethylase; inhibition, % at 2.35 µM; 330,000 tested, 0.069% active; AID 2099; GST-JMJD2C(1-420) H3K9me3 demethylation, DELFIA europium; Q9H3R0;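 active = more than half of a compound's replicate wells show inhibition beyond 50%, single wells judged on their own value; inconclusive = some, but no more than half, of replicates pass 50% inhibition; inactive = no replicate passes 50% inhibition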;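 also: signal counts dimethyl H3K9 product captured on neutravidin plate; 0% = median of DMSO wells and 100% = 0.3 times that DMSO median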
# SUMO HTRF inh = blocks human SUMOylation mediated by UBC9; P63279; HTRF SUMOylation assay, SAE1/SAE2 + UBC9, in vitro; inhibition, % at 35 µM; 290,000 tested, 0.36% active; AID 2006; in the data active = inhibition above about 50%, passing the limit was not always enough; inconclusive = no clear call, values can overlap the other calls
# Target sequence (P63279 whole entry, looked up): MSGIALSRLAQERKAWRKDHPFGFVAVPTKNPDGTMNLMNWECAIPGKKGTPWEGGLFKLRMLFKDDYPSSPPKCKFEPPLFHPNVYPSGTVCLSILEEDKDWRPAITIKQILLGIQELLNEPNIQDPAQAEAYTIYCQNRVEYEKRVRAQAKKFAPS
# * = called active by the depositor; ? = inconclusive; nt = no result shown.
SMILES,GSTO1 inh,Apaf-1 inh,PAD4 inh,TDP2 absorb,GASC-1 inh,SUMO HTRF inh
CC1CCCCC1NC(=O)c1cc2c(=O)n3ccccc3nc2n1C (stereo not drawn),-0.6,13.4,-1.3,-2.9,-0.3,58.0*
CCOc1cc(N2CCOCC2)c(OCC)cc1NC(C)C(=O)N1CCN(CC)CC1 (stereo not drawn),nt,nt,nt,45.2*,-0.2,26.9
COc1cc(C2c3c([nH]c(=O)[nH]c3=O)Nc3ccc4ccccc4c32)cc(OC)c1OC (stereo not drawn),14.5,34.5,-0.3,-4.5,12.3,76.8*
CC(C)c1cc(C(C)C)c(S(=O)(=O)N2CCC(c3cn4ccccc4n3)CC2)c(C(C)C)c1,nt,nt,nt,-1.7,nt,nt
O=C(CCc1ccccc1)N[C@H]1[C@@H](OC(=O)c2cnccn2)CCC[C@@]12C(=O)N(Cc1ccccc1)c1ccccc12,nt,nt,nt,-2.6,nt,nt
CCN1CCN(Cc2ccc(NC(=O)c3cc(NC(=O)c4ccno4)cc(OC)c3)cc2C(F)(F)F)CC1,-7.6,15.2,-2.4,11.5,-3.2,7.6
CCC(C)N(C(=O)CN1C(=O)C2CCCCN2C(=O)c2ccccc21)C(C)CC (stereo not drawn),nt,nt,nt,6.0,nt,nt
O=C1C(=O)N(CCS(=O)(=O)c2ccccc2)c2ccc(F)cc21,35.9*,11.0,-6.1,21.2,-3.2,5.8
C/C=C/C(=O)N1CCC(C(=O)NCC2COc3ccccc3O2)CC1 (stereo not drawn),nt,nt,nt,-2.0,nt,nt
COCCNC(=O)COc1ccc(Br)cc1Cl,0.0,2.0,-0.2,nt,2.6,-11.0
Cc1cc(N2CCC[C@@H]2C)nc2ccccc12,nt,nt,nt,-5.3,nt,nt
O=C(NCC(c1cccs1)N1CCOCC1)c1ccccc1NS(=O)(=O)c1ccc(Cl)c([N+](=O)[O-])c1 (stereo not drawn),50.2*,13.0,-2.1,2.7,-7.2,-4.1
Oc1ccc(Cl)cc1C=Nc1ccc2c3c(cccc13)CC2,7.1,2.8,-11.9,-6.5,9.8,57.1*
CC(=O)c1cc(-c2ccc(-c3ccccc3)c(F)c2)c(=O)n2c1CCC2,nt,nt,nt,-1.2,nt,nt
O=C(Nc1ccc(Oc2ccccc2)cc1)C1CCN(c2c3c(nc4ncnn24)CCC3)CC1,-3.9,41.0*,1.6,-1.1,?,14.8
CC1CCCC(C)N1/N=C/c1ccc(O)c(O)c1 (stereo not drawn),35.9*,1.7,4.5,-6.3,3.8,1.3
CCOc1ccc(-n2c(SCC(=O)Nc3ccccc3-c3ccccc3)nnc2-c2cccs2)cc1,nt,nt,nt,-3.3,nt,nt
CN(C)c1ccc(NC(=O)c2sc(SCC(=O)Nc3ccc(Br)cc3)nc2N)cc1,3.5,-7.9,1.6,-1.9,14.0,54.8*
CC(CN1CCN(CCOCCO)CC1)CN1c2ccccc2Sc2ccc(Cl)cc21 (stereo not drawn),nt,nt,nt,-0.1,nt,nt
CCCCNC(=S)NCC(c1ccccc1)c1c[nH]c2ccccc12 (stereo not drawn),-9.7,13.3,2.2,1.5,33.7,-9.8
N#Cc1c(NC(=O)c2ccccc2Cl)n(Cc2ccccc2)c2nc3ccccc3nc12,46.6*,nt,-6.5,80.7*,13.2,99.6*
COC(=O)[C@]12C[C@H](CC(=O)NCC34CC5CC(CC(C5)C3)C4)C(=O)N(Cc3ccco3)C1=C[C@H](C(C)(C)C)O[C@@H]2C,nt,nt,nt,-4.4,nt,nt
CCCCc1nc(N2CCN(C(=O)c3ccco3)CC2)c(C#N)c2c1CCCC2,1.8,41.8*,-0.6,-6.7,-5.9,0.3
CC1=C(SCc2ccccc2)C(=O)c2ccccc2C1=O,nt,nt,nt,51.3*,nt,nt
Cc1ccoc1C(=O)NCCCNC(=O)c1occc1C,34.8*,-0.3,-13.9,23.1,1.6,62.2
SMILES,GSTO1 inh,Apaf-1 inh,PAD4 inh,TDP2 absorb,GASC-1 inh,SUMO HTRF inh
COc1ccc(C(CNC(=O)c2ccc(C)o2)N2CCOCC2)cc1 (stereo not drawn),4.0,4.4,1.8,-18.3,7.4,nt
Cc1nn(-c2ccccc2)c2c1C1(C(=O)N(C)c3ccccc31)C(C#N)=C(N)O2 (stereo not drawn),37.2*,12.2,0.7,3.7,1.2,-10.9
N#C[C@@H]1[C@@H]2C(=O)N(c3ccc4c(c3)OCCO4)C(=O)[C@@H]2C2c3ccccc3C=CN21 (stereo partly drawn),14.1,77.6*,-10.1,nt,3.2,23.3
CCC[C@@H](/C=C/C(=O)OC(C)(C)C)Sc1ccccc1OC,nt,nt,nt,5.2,nt,nt
Cc1nc2ccc(NC(=O)COc3ccccc3C)cc2s1,-8.5,13.8,2.3,3.5,64.8*,8.4
Cc1occc1-c1nnc(SCC(=O)c2ccc(F)cc2)o1,36.1*,16.4,2.2,4.7,-5.8,9.4
NC(=O)[C@@H]1CCCNc2c(I)cc([N+](=O)[O-])cc2C(=O)N[C@@H](CCCN=C(N)N)C(=O)N[C@@H](CCCN=C(N)N)C(=O)N1,1.4,40.8*,-0.3,nt,-5.2,0.2
NC(=O)CCn1c2ccccc2c2ccccc21,2.8,-13.8,-0.3,3.5,4.9,-3.1
COc1ccccc1NC1=C(NC(C)=O)C(=O)c2ccccc2C1=O,nt,nt,nt,1.7,-9.8,-0.6
CCCCCCCCCCCCCCCC[N+](C)(C)CC,5.6,87.5*,-3.6,16.5,0.0,nt
N=c1nc(-c2ccccc2)ccn1O,3.3,10.1,3.0,5.8,52.8*,-17.9
O=C(CSc1ccc2ccccc2c1)NCCc1ccc(O)c(O)c1,52.4*,12.9,-1.3,-2.7,-10.6,12.1
COc1[nH]c(/N=C/c2ccccc2)c(C#N)c1C#N,35.4*,8.3,12.7,6.8,-11.1,17.0
O=C(CN1C(=O)CCSc2ccccc21)Nc1ccc(Cl)c(Cl)c1,nt,nt,nt,-3.5,nt,nt
COC(=O)C1=C(C)N(C)C(=O)NC1c1cc2c(cc1[N+](=O)[O-])OCO2 (stereo not drawn),35.6*,18.6,3.5,8.1,-2.1,65.6*
COc1ccc(CCN(C)C(=O)c2ccc(COc3ccccc3)o2)cc1OC,-1.3,66.3*,-4.3,10.2,-14.9,3.0
Cc1ccc(CN2CCCCC(NC(=O)c3ccccc3)C2=O)cc1 (stereo not drawn),nt,nt,nt,6.2,nt,nt
Cc1ccc(NC(=S)Nc2cccc3ccccc23)cc1F,-1.9,88.9*,-3.3,0.1,9.0,98.5
COc1ccccc1/C=C1/SC(=O)N(CCC(=O)Nc2ccc(S(=O)(=O)Nc3nccs3)cc2)C1=O,-6.7,14.9,4.7,-0.9,-6.4,59.3*
O=C(c1cscn1)N1CCC(Oc2cccnc2)CC1,nt,nt,nt,-2.1,nt,nt
O=C(CSc1nc2ccccc2c(=O)n1Cc1ccc(C(=O)NC2CC2)cc1)NCc1ccco1,-0.5,1.0,-2.5,5.0,60.8*,23.7
CCCC(=O)Nc1ccc2oc(-c3cncc(Br)c3)nc2c1,0.1,-5.6,-2.7,14.1,-1.3,52.0*
Cc1ccc(NC(=S)NNC(=O)CSc2nnc(-c3ccc(C)cc3)n2C2CCCCC2)cc1,nt,nt,nt,5.4,nt,nt
O=c1[nH]c(CN2CCOCC2)nc2ccccc12,-2.0,-1.7,-3.8,0.8,-6.2,2.0
O=[N+]([O-])c1ccccc1/C=N\Nc1nccs1,6.9,-2.5,-3.4,0.1,-0.2,5.9
